ChEMBL document CHEMBL4052657, “Design, synthesis and biological evaluation of sulfonamide-substituted diphenylpyrimidine derivatives (Sul-DPPYs) as potent focal adhesion kinase (FAK) inhibitors with antitumor activity” (Bioorg Med Chem, 2017)
Blank lines part the entries; values can stand above or below the compound they belong to.

How the values were obtained:
[1] = test system: ASPC1; assay: Induction of apoptosis in human AsPC1 cells assessed as early apoptotic cells at 5 uM after 72 hrs by Annexin-V-FITC/propidium iodide staining based flow cytometry relative to control; assay type: functional
Summary of the method: (§1)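 AsPC-1 cells at 2 to 5 ×10⁵ cells/well were treated for 72 h with DMSO solvent control or compound at 1, 5 or 10 µM in medium with 5% FBS. Cells were then […], stained with annexin V-FITC/propidium iodide and analysed by flow cytometry.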

[2] = test system: ASPC1; assay: Induction of apoptosis in human AsPC1 cells assessed as viable cells at 10 uM after 72 hrs by Annexin-V-FITC/propidium iodide staining based flow cytometry relative to control; assay type: functional; conditions: ASPC1, 72 h, read-out: Activity; summary of the method: as §1
[3] = test system: Ramos; assay: Antiproliferative activity against human Ramos cells after 72 hrs by CCK8 assay; assay type: functional, cell-based
Summary of the method: (§2)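 Cells in RPMI-1640 with 10% FBS and 1% penicillin-streptomycin, 37 °C, 5% CO2. Seeded at 3,000 to 5,000 cells/well and grown one day, then exposed to compound for 72 h at 1.25 to 40 µmol/L, five replicates per concentration. CCK-8 read-out is absorbance at 450 nm. Dose-response curves used five concentrations. IC50 is the mean of at least three separate experiments.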

[4] = test system: ASPC1; assay: Induction of apoptosis in human AsPC1 cells assessed as viable cells at 1 uM after 72 hrs by Annexin-V-FITC/propidium iodide staining based flow cytometry relative to control; assay type: functional; conditions: ASPC1, 72 h, read-out: Activity; summary of the method: as §1
[5] = test system: PANC-1; assay: Antiproliferative activity against human PANC1 cells after 72 hrs by CCK8 assay; conditions: PANC-1, 72 h
[6] = test system: PANC-1; assay: Antiproliferative activity against human PANC1 cells assessed as cell viability at 0.5 uM after 48 hrs by CCK8 assay (reference value: 99%); assay type: functional; conditions: PANC-1, 48 h, read-out: Activity
[7] = test system: ASPC1; assay: Antiproliferative activity against human AsPC1 cells assessed as cell viability at 1.25 uM after 24 hrs by CCK8 assay relative to control; assay type: functional; conditions: ASPC1, 24 h, read-out: Activity
[8] = test system: L02; assay: Antiproliferative activity against human LO2 cells after 72 hrs by CCK8 assay; conditions: L02, 72 h
[9] = test system: ASPC1; assay: Induction of apoptosis in human AsPC1 cells assessed as late apoptotic cells at 10 uM after 72 hrs by Annexin-V-FITC/propidium iodide staining based flow cytometry relative to control; assay type: functional; summary of the method: as §1
[10] = test system: ASPC1; assay: Induction of apoptosis in human AsPC1 cells assessed as necrotic cells at 5 uM after 72 hrs by Annexin-V-FITC/propidium iodide staining based flow cytometry relative to control; assay type: functional; summary of the method: as §1
[11] = test system: BXPC-3; assay: Antiproliferative activity against human BxPC3 cells after 72 hrs by CCK8 assay; conditions: BXPC-3, 72 h
[12] = test system: ASPC1; assay: Induction of apoptosis in human AsPC1 cells assessed as early apoptotic cells at 10 uM after 72 hrs by Annexin-V-FITC/propidium iodide staining based flow cytometry relative to control; assay type: functional; summary of the method: as §1
[13] = test system: ASPC1; assay: Antiproliferative activity against human AsPC1 cells assessed as cell viability at 10 uM after 48 hrs by CCK8 assay (reference value: 98.6%); assay type: functional; conditions: ASPC1, 48 h, read-out: Activity
[14] = test system: ASPC1; assay: Induction of apoptosis in human AsPC1 cells assessed as late apoptotic cells at 5 uM after 72 hrs by Annexin-V-FITC/propidium iodide staining based flow cytometry relative to control; assay type: functional; summary of the method: as §1
[15] = test system: ASPC1; assay: Antiproliferative activity against human AsPC1 cells assessed as cell viability at 1.25 uM after 48 hrs by CCK8 assay (reference value: 98.6%); assay type: functional; conditions: ASPC1, 48 h, read-out: Activity
[16] = test system: NCI-H1975; assay: Antiproliferative activity against gefitinib-resistant human NCI-H1975 cells harboring FAK after 72 hrs by CCK8 assay; assay type: functional, cell-based; conditions: NCI-H1975, 72 h; summary of the method: as §2
[17] = test system: ASPC1; assay: Induction of apoptosis in human AsPC1 cells assessed as early apoptotic cells at 1 uM after 72 hrs by Annexin-V-FITC/propidium iodide staining based flow cytometry relative to control; assay type: functional; summary of the method: as §1
[18] = test system: ASPC1; assay: Antiproliferative activity against human AsPC1 cells assessed as cell viability at 10 uM after 24 hrs by CCK8 assay relative to control; assay type: functional; conditions: ASPC1, 24 h, read-out: Activity
[19] = test system: PANC-1; assay: Antiproliferative activity against human PANC1 cells assessed as cell viability at 2 uM after 48 hrs by CCK8 assay (reference value: 99%); assay type: functional; conditions: PANC-1, 48 h, read-out: Activity
[20] = test system: PANC-1; assay: Antiproliferative activity against human PANC1 cells assessed as cell viability at 2 uM after 72 hrs by CCK8 assay (reference value: 97.5%); assay type: functional; conditions: PANC-1, 72 h, read-out: Activity
[21] = test system: ASPC1; assay: Induction of apoptosis in human AsPC1 cells assessed as viable cells at 5 uM after 72 hrs by Annexin-V-FITC/propidium iodide staining based flow cytometry relative to control; assay type: functional; conditions: ASPC1, 72 h, read-out: Activity; summary of the method: as §1
[22] = test system: ASPC1; assay: Induction of apoptosis in human AsPC1 cells assessed as necrotic cells at 10 uM after 72 hrs by Annexin-V-FITC/propidium iodide staining based flow cytometry relative to control; assay type: functional; summary of the method: as §1
[23] = test system: PANC-1; assay: Antiproliferative activity against human PANC1 cells assessed as cell viability at 0.5 uM after 24 hrs by CCK8 assay relative to control; assay type: functional; conditions: PANC-1, 24 h, read-out: Activity
[24] = test system: ASPC1; assay: Antiproliferative activity against human AsPC1 cells assessed as cell viability at 5 uM after 48 hrs by CCK8 assay (reference value: 98.6%); assay type: functional; conditions: ASPC1, 48 h, read-out: Activity
[25] = test system: ASPC1; assay: Induction of apoptosis in human AsPC1 cells after 72 hrs by Annexin-V-FITC/propidium iodide staining based flow cytometry; assay type: functional, cell-based; summary of the method: as §1
[26] = test system: PANC-1; assay: Antiproliferative activity against human PANC1 cells assessed as cell viability at 0.5 uM after 72 hrs by CCK8 assay (reference value: 97.5%); assay type: functional; conditions: PANC-1, 72 h, read-out: Activity
[27] = test system: ASPC1; assay: Antiproliferative activity against human AsPC1 cells assessed as cell viability at 10 uM after 72 hrs by CCK8 assay (reference value: 96.9%); assay type: functional; conditions: ASPC1, 72 h, read-out: Activity
[28] = test system: ASPC1; assay: Antiproliferative activity against human AsPC1 cells assessed as cell viability at 5 uM after 72 hrs by CCK8 assay (reference value: 96.9%); assay type: functional; conditions: ASPC1, 72 h, read-out: Activity
[29] = test system: PANC-1; assay: Antiproliferative activity against human PANC1 cells assessed as cell viability at 8 uM after 24 hrs by CCK8 assay relative to control; assay type: functional; conditions: PANC-1, 24 h, read-out: Activity
[30] = test system: ASPC1; assay: Induction of apoptosis in human AsPC1 cells assessed as necrotic cells at 1 uM after 72 hrs by Annexin-V-FITC/propidium iodide staining based flow cytometry relative to control; assay type: functional; summary of the method: as §1
[31] = test system: ASPC1; assay: Antiproliferative activity against human AsPC1 cells assessed as cell viability at 1.25 uM after 72 hrs by CCK8 assay (reference value: 96.9%); assay type: functional; conditions: ASPC1, 72 h, read-out: Activity
[32] = test system: PANC-1; assay: Antiproliferative activity against human PANC1 cells assessed as cell viability at 8 uM after 48 hrs by CCK8 assay (reference value: 99%); assay type: functional; conditions: PANC-1, 48 h, read-out: Activity
[33] = test system: ASPC1; assay: Induction of apoptosis in human AsPC1 cells assessed as late apoptotic cells at 1 uM after 72 hrs by Annexin-V-FITC/propidium iodide staining based flow cytometry relative to control; assay type: functional; summary of the method: as §1
[34] = test system: ASPC1; assay: Antiproliferative activity against human AsPC1 cells assessed as cell viability at 5 uM after 24 hrs by CCK8 assay relative to control; assay type: functional; conditions: ASPC1, 24 h, read-out: Activity
[35] = test system: PANC-1; assay: Antiproliferative activity against human PANC1 cells assessed as cell viability at 8 uM after 72 hrs by CCK8 assay (reference value: 97.5%); assay type: functional; conditions: PANC-1, 72 h, read-out: Activity
[36] = test system: ASPC1; assay: Antiproliferative activity against human AsPC1 cells after 72 hrs by CCK8 assay; conditions: ASPC1, 72 h
[37] = test system: PANC-1; assay: Antiproliferative activity against human PANC1 cells assessed as cell viability at 2 uM after 24 hrs by CCK8 assay relative to control; assay type: functional; conditions: PANC-1, 24 h, read-out: Activity

Compound: CNC(=O)c1ccccc1Nc1nc(Nc2ccc(NS(=O)(=O)c3ccc(F)cc3)cc2)ncc1Cl
- Activity [1]: 21.8%
- viability at 10 µM [2]: 12.1%
- IC50 [3]: 2.18 µM
- viability at 1 µM [4]: 43.6%
- IC50 [5]: 530 nM
- viability at 0.5 µM [6]: 53.3%
- viability at 1.25 µM [7]: 90%
- IC50 [8]: 11.5 µM
- Activity [9]: 62.9%
- Activity [10]: 1.1%
- IC50 [11]: 6.92 µM
- Activity [12]: 24.4%
- viability at 10 µM [13]: 47.1%
- Activity [14]: 53.1%
- viability at 1.25 µM [15]: 79.4%
- IC50 [16]: 3.71 µM
- Activity [17]: 28.5%
- viability at 10 µM [18]: 52%
- viability at 2 µM [19]: 39.3%
- viability at 2 µM [20]: 36.2%
- viability at 5 µM [21]: 24%
- Activity [22]: 0.6%
- viability at 0.5 µM [23]: 71.6%
- viability at 5 µM [24]: 76%
- Activity [25]: Dose-dependent effect
- viability at 0.5 µM [26]: 45.9%
- viability at 10 µM [27]: 23.9%
- viability at 5 µM [28]: 49.1%
- viability at 8 µM [29]: 42.8%
- Activity [30]: 0.6%
- viability at 1.25 µM [31]: 52%
- viability at 8 µM [32]: 21.3%
- Activity [33]: 27.3%
- viability at 5 µM [34]: 79.4%
- viability at 8 µM [35]: 17.2%
- IC50 [36]: 3.92 µM
- viability at 2 µM [37]: 68.8%

Compound: CNC(=O)c1ccccc1Nc1nc(Nc2ccc(Oc3ccc(NS(=O)(=O)C(F)(F)F)cc3)cc2)ncc1Cl
- IC50 [3]: 14.4 µM
- IC50 [5]: 1750 nM
- IC50 [8]: 3.37 µM
- IC50 [11]: 5.86 µM
- IC50 [16]: 4.1 µM
- IC50 [36]: 2.39 µM

Compound: CNC(=O)c1ccccc1Nc1nc(Nc2ccc(NS(=O)(=O)c3ccc(F)cc3)c(OC)c2)ncc1Cl
- IC50 [3]: 24.6 µM
- IC50 [5]: 5700 nM
- IC50 [8]: 19.7 µM
- IC50 [11]: 31.6 µM
- IC50 [16]: 12.9 µM
- IC50 [36]: 6.69 µM

More lines, main results first:

- IC50 [3]: 4.61 µM
- IC50 [5]: 30 nM
- IC50 [11]: 10.6 µM
- IC50 [16]: 4.89 µM
- IC50 [36]: 1.78 µM
Compound: CNC(=O)c1ccccc1Nc1nc(Nc2ccc(NS(=O)(=O)c3ccc(OC)cc3)c(C)c2)ncc1Cl
- IC50 [8]: 2.88 µM

- IC50 [3]: 12.1 µM
- IC50 [5]: > 40000 nM
- IC50 [11]: 22.5 µM
- IC50 [16]: 8.5 µM
- IC50 [36]: 10.1 µM
Compound: CNC(=O)c1ccccc1Nc1nc(Nc2ccc(NS(=O)(=O)c3ccc(C)cc3)c(OC)c2)ncc1Cl
- IC50 [8]: > 40 µM

- IC50 [3]: > 10 µM
- IC50 [5]: 30400 nM
- IC50 [11]: 20.2 µM
- IC50 [16]: > 10 µM
- IC50 [36]: 26.8 µM
Compound: Nc1ccn([C@@H]2O[C@H](CO)[C@@H](O)C2(F)F)c(=O)n1 [GEMCITABINE]
- IC50 [8]: > 20 µM
